Source: PubChem BioAssay
The list is not random: actives were taken first. Their share in the collection is about 2%.
SR-BI HDL uptake – inhibitors of mouse SR-BI mediated HDL lipid uptake; AID 488896; inhibition, % at 12.5 µM; Q61009; ldlA[mSR-BI] CHO cells, DiI-HDL uptake fluorescence, 3 h; 320,000 tested, 0.96% active;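 active means mean replicate inhibition of at least 70% and a set share of replicates each scoring 70 or more; inconclusive means meets just one of the two criteria; inactive means fails both criteria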;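 further: 0% = median of neutral control wells and 100% = median of positive control wells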
CDK5 p35 inh – CDK5/p35 (human) kinase inhibition. Q00535+Q15078. Recombinant CDK5/p35, ADP-Glo luminescence, 60 min. inhibition, % at 10 µM. 330,000 tested, 0.01% active. AID 488839;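 active means highest replicate inhibition of at least 50% and at least 75% of replicates reaching 50%; inconclusive means only one of the two criteria met; inactive means both criteria failed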;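 further: plate controls were DMSO neutral control for no effect and GW8510 at 10 µM for full effect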
SR-BI uptake up – enhances SR-BI lipid uptake from DiI-HDL; activation, % at 12.5 µM; 320,000 tested, 0.096% active; CHO ldlA[mSR-BI] cells, DiI-HDL uptake fluorescence, 3 h; 100 = double the neutral-control signal;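 active means mean replicate activation of at least 60% and every replicate at or above 60%; inconclusive means mean or all-replicate condition met, but not both; inactive means mean below 60% and not all replicates reaching 60%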;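 further: 0% = median plate neutral-control signal and 100% = twice that signal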
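Assay system: CHO ldlA[mSR-BI] cells, LDL receptor-null, SR-BI overexpressing; medium: Ham's F12 with 0.5% BSA, HEPES 25 mM, pH 7.4; also added: DiI-HDL 10 µg/mL; timing: 3 h uptake period with compound, 37 °C; signal: DiI fluorescence, bottom read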
dFosB activator – enhances mouse delta FosB homodimer DNA binding; 340,000 tested, 0.99% active; purified delta FosB, TAMRA-CDK5 oligo fluorescence polarization; percent of positive-control signal above neutral wells; P13346; activation, % at 25 µM;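 active means mean activation above about 17%, with every replicate also reaching it, limit read from the data, passing the limit was not always enough; inconclusive means only one of the two conditions met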
Target sequence (P13346 whole entry, looked up): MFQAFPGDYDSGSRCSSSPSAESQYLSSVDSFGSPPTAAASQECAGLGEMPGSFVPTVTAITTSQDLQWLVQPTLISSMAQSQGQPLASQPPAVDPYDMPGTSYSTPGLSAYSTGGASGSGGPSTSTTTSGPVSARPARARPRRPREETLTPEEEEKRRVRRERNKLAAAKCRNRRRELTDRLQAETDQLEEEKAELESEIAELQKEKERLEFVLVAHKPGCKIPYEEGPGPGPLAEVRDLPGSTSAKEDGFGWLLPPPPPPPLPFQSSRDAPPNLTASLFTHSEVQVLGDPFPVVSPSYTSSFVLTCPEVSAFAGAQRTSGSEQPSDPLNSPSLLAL
Starred values were filed as active, the others as inactive.

What do the screens show for `O=c1cc(N2CCOCC2)[nH]c(=O)n1Cc1ccc(F)cc1`?
SR-BI HDL uptake: -231; CDK5 p35 inh: 1; SR-BI uptake up: 231*; dFosB activator: 6

What do the screens show for `Cc1cccc2sc(NNC(=O)c3ccc(S(=O)(=O)N4CCc5ccccc5C4)cc3)nc12`?
SR-BI HDL uptake: 125*; CDK5 p35 inh: 1; SR-BI uptake up: -125; dFosB activator: -4

What do the screens show for `CCOc1ccc(S(=O)(=O)N2CCCC(C(=O)N3CCN(c4ccccc4)CC3)C2)cc1` (stereo not drawn)?
SR-BI HDL uptake: -7; CDK5 p35 inh: -1; SR-BI uptake up: 7; dFosB activator: -17

Results for CC(=O)Nc1ccc(Nc2nc(-c3ccccc3)nc3ccccc23)cc1 ?
SR-BI HDL uptake: 31; CDK5 p35 inh: -8; SR-BI uptake up: -31; dFosB activator: -9

What do the screens show for `O=c1oc2cc(O)ccc2c2oc3cc(O)ccc3c12`?
SR-BI HDL uptake: 3; CDK5 p35 inh: 0; SR-BI uptake up: -3; dFosB activator: -2

Results for Cc1ccc(C(C)(C)NC(=O)C2CCC(=O)N(Cc3ccccc3F)C2)cc1 (stereo not drawn) ?
SR-BI HDL uptake: -5; CDK5 p35 inh: -2; SR-BI uptake up: 5; dFosB activator: -1

What do the screens show for `O=C(c1cc2nc(-c3ccc(F)cc3)cc(C(F)(F)F)n2n1)N1CCCCC1c1cccnc1` (stereo not drawn)?
SR-BI HDL uptake: 82*; CDK5 p35 inh: 0; SR-BI uptake up: -82; dFosB activator: -17

How did COc1ccc(Cl)cc1NC(=O)CCN1C(=O)C2C3C=CC(C4CC34)C2C1=O (stereo not drawn) do in these assays?
SR-BI HDL uptake: 57; CDK5 p35 inh: 1; SR-BI uptake up: -57; dFosB activator: -5

What do the screens show for `Cn1c(SCC(=O)N/N=C/C=C\c2ccccc2[N+](=O)[O-])nc2ccccc21`?
SR-BI HDL uptake: 23; CDK5 p35 inh: 2; SR-BI uptake up: -23; dFosB activator: 20*

How did COc1ccc(C(=O)Nc2ccc(OC)c([N+](=O)[O-])c2)cc1Br do in these assays?
SR-BI HDL uptake: 68; CDK5 p35 inh: 2; SR-BI uptake up: -60; dFosB activator: 10

How did Cc1cc(-c2cc(-c3ccccc3)on2)nc(NC2CCCC2)n1 do in these assays?
SR-BI HDL uptake: 81*; CDK5 p35 inh: 0; SR-BI uptake up: -81; dFosB activator: -4

Results for O=C(O)c1ccccc1-c1ccccc1C(=O)NNc1ccc([N+](=O)[O-])cc1 ?
CDK5 p35 inh: 0; dFosB activator: -8

How did O=C(NNC(=O)c1ccncc1)Nc1ccc(N=Nc2ccccc2)cc1 do in these assays?
SR-BI HDL uptake: 72*; CDK5 p35 inh: 0; SR-BI uptake up: -72; dFosB activator: 4

What do the screens show for `COc1ccccc1CNC(=O)COC(=O)c1cccnc1SCC(=O)NCc1ccccc1OC`?
SR-BI HDL uptake: 45; CDK5 p35 inh: 0; SR-BI uptake up: -45; dFosB activator: 41*

How did CC(CCCN1CCCC1)Nc1ccnc2cc(Cl)ccc12 (stereo not drawn) do in these assays?
SR-BI HDL uptake: 0; CDK5 p35 inh: 0; SR-BI uptake up: 0; dFosB activator: 42*

How did CN(C)Cc1cc(C(F)(F)F)ccc1C(O)(c1ccccc1)c1ccccc1 do in these assays?
SR-BI HDL uptake: -11; CDK5 p35 inh: -3; SR-BI uptake up: 11; dFosB activator: 0

What do the screens show for `CC(=O)Nc1ccc(S(=O)(=O)Nc2nc3ccccc3nc2Nc2ccc(C(=O)O)c(O)c2)cc1`?
SR-BI HDL uptake: -12; CDK5 p35 inh: -1; SR-BI uptake up: 12; dFosB activator: -7

Results for COc1ccc(-c2cnn3c(N)c(S(=O)(=O)C(C)(C)C)cnc23)cc1 ?
SR-BI HDL uptake: 12; CDK5 p35 inh: -1; SR-BI uptake up: -12; dFosB activator: 0

What do the screens show for `O=C(Nc1cccc(Cl)c1)Nc1nc(-c2ccc(Cl)cc2)cs1`?
SR-BI HDL uptake: 79*; CDK5 p35 inh: 0; SR-BI uptake up: -79; dFosB activator: 2

How did O=C(c1ccccc1O)N1N=C(C(F)(F)F)CC1(O)c1ccc([N+](=O)[O-])cc1 (stereo not drawn) do in these assays?
SR-BI HDL uptake: 71*; CDK5 p35 inh: 0; SR-BI uptake up: -71; dFosB activator: -11

What do the screens show for `COc1ccc(CC(=O)Nc2cccc(-c3ccc4nnc(C)n4n3)c2)cc1`?
CDK5 p35 inh: -2; dFosB activator: 73*

Results for CCc1ccc(OCC(=O)N/N=C/c2cc([N+](=O)[O-])ccc2N2CCOCC2)cc1 ?
SR-BI HDL uptake: 65; CDK5 p35 inh: -1; SR-BI uptake up: -65; dFosB activator: -15

What do the screens show for `COc1ccc2c(c1)-c1nc(NC(=O)c3ccco3)sc1CC2`?
SR-BI HDL uptake: 78*; CDK5 p35 inh: -1; SR-BI uptake up: -78; dFosB activator: -7

What do the screens show for `COC(=O)c1cc(NC(=O)c2cc(-c3ccccc3Cl)oc2C(F)(F)F)ccc1N1CCOCC1`?
SR-BI HDL uptake: 84*; CDK5 p35 inh: 1; SR-BI uptake up: -84; dFosB activator: -20

How did Cc1cccc2c1-c1sc(C(=O)Nc3cccc([N+](=O)[O-])c3C)cc1CO2 do in these assays?
SR-BI HDL uptake: 73*; CDK5 p35 inh: 2; SR-BI uptake up: -73; dFosB activator: 3

What do the screens show for `CCOc1ccc(NC(=O)CN(C)C(=O)CCCOc2ccc(Br)cc2)cc1OCC`?
SR-BI HDL uptake: 83*; CDK5 p35 inh: -1; SR-BI uptake up: -83; dFosB activator: -7

Results for CC(=O)Nc1cc2cc(NS(=O)(=O)c3ccc(C)cc3)ccc2oc1=O ?
SR-BI HDL uptake: -2; CDK5 p35 inh: -2; SR-BI uptake up: 2; dFosB activator: 155*

Results for COc1ccc(Br)cc1C(=O)Nc1ccc(N2CCCC2)cc1 ?
SR-BI HDL uptake: 78*; CDK5 p35 inh: -1; SR-BI uptake up: -78; dFosB activator: -3

How did Cc1ccc(C(CCN)c2ccco2)cc1 (stereo not drawn) do in these assays?
SR-BI HDL uptake: -2; CDK5 p35 inh: 1; SR-BI uptake up: 2; dFosB activator: -3

Results for COc1ccc(-c2nn(-c3ccccc3)cc2C(N)=O)cc1OC ?
SR-BI HDL uptake: 12; CDK5 p35 inh: 0; SR-BI uptake up: -12; dFosB activator: -4

Results for COc1ccc(/C=C(\NC(=O)c2ccccc2)C(=O)N2CCC(C)CC2)cc1 ?
SR-BI HDL uptake: 33; CDK5 p35 inh: 0; SR-BI uptake up: -33; dFosB activator: -5

What do the screens show for `Nc1nc(=S)c2ncn(C3OC(CO)CC3O)c2[nH]1` (stereo not drawn)?
SR-BI HDL uptake: -26; CDK5 p35 inh: 1; SR-BI uptake up: 26; dFosB activator: -5

What do the screens show for `O=C(Nc1cc(Cl)ccc1N1CCOCC1)c1ccc(N2CCCCC2)c([N+](=O)[O-])c1`?
SR-BI HDL uptake: 59; CDK5 p35 inh: -1; SR-BI uptake up: -59; dFosB activator: 1

What do the screens show for `CCOC(=O)C1CCN(c2cc3c(cc2NC(=O)c2ccc(OC)c(OC)c2)n(C)c(=O)n3C)CC1`?
SR-BI HDL uptake: 48; CDK5 p35 inh: 0; SR-BI uptake up: -48; dFosB activator: -9

Results for COC(=O)c1cn(NC(=O)Cc2c(F)cccc2Cl)c(=O)c2ccccc12 ?
SR-BI HDL uptake: -9; CDK5 p35 inh: -3; SR-BI uptake up: 9; dFosB activator: -8

Results for CC1CCN(C(=O)Cn2c(=O)n(Cc3ccco3)c(=O)c3sccc32)CC1 ?
CDK5 p35 inh: 0; dFosB activator: -1

How did Cc1cccc(C(=O)N[C@H](C(=O)Nc2ccc(C)c(S(=O)(=O)N3CCOCC3)c2)C(C)C)c1 do in these assays?
SR-BI HDL uptake: 19; CDK5 p35 inh: 0; SR-BI uptake up: -19; dFosB activator: 0
